This passage reports cytotoxicity results from ChEMBL document CHEMBL4513216, “Probing the Open Global Health Chemical Diversity Library for Multistage-Active Starting Points for Next-Generation Antimalarials” (ACS Infect Dis, 2020).

This series can be described thus: Toxicity liver stage against HepG2, at 10uM. The class given is cell-based. On the set-up: test concentration 10 uM, cell line HepG2-A16-CD81EGFP. The settings on record: human, HepG2-A16-CD81EGFP cells; read-out: INHIBITION
The procedure, abridged: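 Uninfected HepG2-A16-CD81EGFP cells, 3 × 10^3 per well, 1536-well, plated on prespotted compound at 10 μM final, parasite-free screening media added to match infected plates; puromycin 10 μM positive, DMSO 0.5% negative; run in parallel with 48 h PbLuc assay at 37 °C, 5% CO2; viability by CellTiter-Glo luminescence, normalized to controls.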
For `COc1ccc(NC(=O)c2cnc(C3CCN(C(C)=O)C3)nc2C)cc1` (stereo not given), the cytotoxicity at 10 µM is -2.6%. The same measure for `Cc1ncsc1CN1CCN(C2CCOCC2)CC(C(N)=O)C1` (stereo not given): 14.4%; for `COc1ccccc1CN1CCc2c(nc(-c3ccccn3)[nH]c2=O)C1`: -19.7%. With `CC(=O)N1CCCC1c1ccc(-c2c(C)noc2C)cn1` (stereo not given) the figure was 2.88%. With `Cc1ccc(N2CCCN(C(=O)C(C)OCC3CC3)CC2)nn1` (stereo not given) the figure was 0.0479%; with `COCc1nnc(-c2cccc(C(=O)N(C)CC(C)(C)C)c2)o1`, -11.1%; with `O=C(NCc1nncn1C1CC1)c1cccnc1Oc1ccccc1`, 1.57%. Turning to `O=C(NCc1nncn1C1CC1)c1ccccc1OCC1CC1`, the cytotoxicity at 10 µM turned out to be 3.36%. The same measure for `COc1cc(C2(C(=O)NC3CCN(CC4CC4)CC3)CC2)ccc1C`: -11.2%; for `CC1CN(C)c2ccccc2CN1C(=O)c1ccoc1` (stereo not given): -2.84%. `CNC(=O)C(C)(C)CNC(=O)Nc1cc(C)ccn1`: the cytotoxicity at 10 µM was determined as 11.7%. Take `O=C(O)c1c(Cl)ncn1-c1cccc2ccccc12`: the cytotoxicity at 10 µM is 1.76%.

Turning to `CC1(C)CN=C(N2CCN(CC3CCCO3)CC2)S1` (stereo not given), the cytotoxicity at 10 µM was -8.41%.

On to `CC(=O)NCCCC(=O)NC1(c2ccc(Cl)c(Cl)c2)CC1`, for which the cytotoxicity at 10 µM was -7.79%. With `Cc1nonc1NC(=O)c1ccc(F)c(COCC2CC2)c1` the figure was 18.6%. Regarding `CC(=O)N1CCCc2cc(NC(=O)NCCc3cnn(C)c3)ccc21`, the cytotoxicity at 10 µM is -5.42%. With `Cc1cc(=O)c(C(=O)N(C)Cc2ccc(Cl)c(F)c2)c[nH]1` the figure was 9.39%.

As to `CC(=O)N1CCOC2(CCN(C(=O)c3cnoc3C)CC2)C1`, the cytotoxicity at 10 µM was -0.0788%. The same measure for `Cc1cc(C)n(Cc2cc(C(=O)N[C@H]3CCCCNC3=O)n[nH]2)n1`: 5.97%; for `CCCS(=O)(=O)N1CCC2(CCC(=O)N(CCc3ccccc3)C2)CC1`: 6.84%. For the molecule `CCC(CO)N(Cc1cccc(-n2cccn2)c1)Cc1ccccn1` (stereo not given), the cytotoxicity at 10 µM turned out to be 6.95%. In the case of `CC(C)c1nc(-c2ccc(=O)[nH]n2)n(-c2ccc3c(c2)OCO3)n1`, the cytotoxicity at 10 µM worked out at 6.46%. With `N#Cc1ccc(CN2CCCC2Cn2cccn2)c(F)c1` (stereo not given) the figure was -9.2%.

Turning to `Cc1ccc(O)c(CNCC2CCCN2c2cccnn2)n1` (stereo not given), the cytotoxicity at 10 µM is -7.92%. The same measure for `O=C(CCN1C(=O)CCC1=O)NCC1(c2c(F)cccc2F)CCCC1`: -9.47%; for `Cc1cccnc1NC(=O)c1ccc(-n2ncc(C#N)c2N)cc1`: -9.35%; for `Cc1cc(CNC(=O)CN2CCCC(Cn3cncn3)C2)ccc1F` (stereo not given): -9.92%. `Cc1noc(C)c1C(=O)NCc1ccc(N2CCCCCC2)nc1`: the cytotoxicity at 10 µM worked out at 2.76%. The same measure for `CCc1[nH]ncc1C(=O)N1CCOC(c2nc(C)n[nH]2)C1` (stereo not given): -8.69%. With `O=C(CCc1ccccc1Br)NS(=O)(=O)c1ccc2c(c1)OCCO2` the figure was -10.7%. The same measure for `Cc1cc(C)n(C2CN(CCC(=O)NC3CCCCC3)C2)n1`: 1.04%; for `CN1CCN(C2CCN(CCOc3ccc(F)cc3)CC2)C1=O`: -7.8%. As to `CC(C)OCCN1CCC(N2CCN(C)C2=O)CC1`, the cytotoxicity at 10 µM is -11.4%.

On to `COCCN1CCC(NCc2cccc(F)c2)C1` (stereo not given), for which the cytotoxicity at 10 µM is -8.85%. With `COc1c(CNCc2cnn(C)c2)c(C(C)C)nn1C` the figure was -7.39%. With `Cc1noc(C)c1C(=O)N1CCCC1c1c(C)nn(C)c1Cl` (stereo not given) the figure was -12.6%; with `Cc1ncc2c(n1)CN(Cc1noc(C3CC3)n1)CC2`, -13.4%. The same measure for `COc1ccc(CN(Cc2c[nH]cn2)CC2CCCO2)c(OC)c1` (stereo not given): -26%.

Consider `O=C(c1cccnc1)N1CCc2ncnc(C3CCOC3)c2CC1` (stereo not given), for which the cytotoxicity at 10 µM came out at 4.22%. The same measure for `CC(C)c1nc(C2CCCNC2)no1` (stereo not given): 0.684%.
